Assay [1] has as its system Human immunodeficiency virus 1. The assay can be described thus: Selectivity ratio of CC50/EC50. Format: functional. In short, it runs like this:
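Ratio of CC50 (MTT viability of mock-infected MT-4 cells) to EC50 (MTT-based 50% protection of HIV-1-infected MT-4 cells from cytopathicity), both determined in parallel.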

The subject of assay [2] is MT-4 (Homo sapiens). The assay can be described thus: Anti-HIV activity to protect MT-4 cells from cytopathogenicity induced by HIV-1 K103N-Y181C (MTT method). For orientation: Cytopathic effects are the visible damage that an infection or toxin causes in cultured cells.
The subject of assay [3] is Human immunodeficiency virus 1. The assay can be described thus: Anti-HIV activity protecting MT-4 cells from HIV-1 induced cytopathogenicity. The format is functional, organism-based. As to conditions: Human immunodeficiency virus 1, MT4.
Assay [4] concerns MT4. The assay can be described thus: Cytotoxicity, reducing the vaiability of mock-infected cells. The format is functional. As to conditions: Homo sapiens.
For assay [5], the system named is MT-4 (Homo sapiens). In words: Anti-HIV activity to protect MT-4 cells from cytopathogenicity induced by HIV-1 K103N-Y181C (MTT method). The source holds these as a separate data set.
In assay [6] the test system is C8166. The assay can be described thus: Anti-HIV activity to reduce the amount of p24 in C8166 cells infected with efavirenz resistance strain K103R, V179D, and P225H. Format: functional, cell-based, Homo sapiens. The method, boiled down:
(§1)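 Efavirenz-resistant K103R-V179D-P225H virus came from IIIB passaged in C8166 cells with efavirenz (up to 2 µM); stock 3.0 × 10^5 CCID50/mL. Acutely infected C8166 cells (1 × 10^4/well) were incubated at 37 °C with or without compound dilutions. p24 was measured by immunoenzymatic kit. Value is the concentration giving 90% p24 reduction; mean of three experiments.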

Assay [7] concerns MT4. The assay can be described thus: Anti-HIV activity to protect MT-4 cells from HIV-1 induced cytopathogenicity by MTT method Y181C. Format: functional, cell-based. The note with it: Homo sapiens. In short, it runs like this:
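Acutely infected MT-4 cells (1 × 10^4/well) exposed to serial compound dilutions, then HIV-1 (wt IIIB from H9/IIIB supernatant, or Y181C mutant NIH N119) at inoculum giving full cytopathicity by day 4; 37 °C incubation; viability read by MTT. EC50 = µM giving 50% protection from virus-induced cytopathicity; mean ± SE of three experiments.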

Assay [8] has as its system C8166. The assay can be described thus: Anti-HIV activity to reduce the amount of p24 in WT IIIB infected C8166 cells. The note with it: Homo sapiens. The format is functional, cell-based. The method, boiled down: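 HIV-1 IIIB came from supernatants of persistently infected H9/IIIB cells; stock 4.5 × 10^6 CCID50/mL. Acutely infected C8166 cells (1 × 10^4/well) were incubated at 37 °C with or without compound dilutions. p24 was measured by immunoenzymatic kit. Value is the concentration reducing p24 by 90%; mean of three experiments.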

Assay [9] concerns the target Human immunodeficiency virus type 1 reverse transcriptase (Human immunodeficiency virus 1, UniProt Q72547). In words: Activity to inhibit HIV-1 Reverse transcriptase activity in WT IIIB. In short, it runs like this:
(§2)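 Purified recombinant RT (wt or K103N mutant) assayed for RNA-dependent DNA polymerase activity. Buffer: 50 mM Tris-HCl pH 7.8, 80 mM KCl, 6 mM MgCl2, 1 mM DTT, 0.1 mg/mL BSA. Template:primer was poly(rC)-oligo(dG)12-18 at 0.5 OD260 unit/mL, with [3H]dGTP. Incubated 30 min at 37 °C; acid-insoluble radioactivity counted on glass-fibre filters. IC50 reported as mean of two experiments.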

Assay [10] addresses Human immunodeficiency virus type 1 reverse transcriptase (Human immunodeficiency virus 1, UniProt Q72547, K103N). In words: Activity to inhibit HIV-1 Reverse transcriptase activity in K103N. The method, boiled down:
as §2

Assay [11] has as its system C8166. In words: Anti-HIV activity to reduce the amount of p24 in C8166 cells infected with efavirenz resistance strain. Format: functional, cell-based. The note with it: Homo sapiens. The method, boiled down:
as §1

For `Cc1ccc(S(=O)(=O)c2c(C(N)=O)[nH]c3ccc(Cl)cc23)c(C)c1`, in assay [1], the Selectivity index is given as 9250. In addition, the figures for the EC50 (in the assay on MT-4 (Homo sapiens) [2]; in assay [3]) were 10000 nM and 4 nM, respectively. For the same compound, in the assay with MT4 [4], it took 37000 nM to reach half-maximal cytotoxicity (CC50).

For the compound `Cc1cccc(S(=O)(=O)c2c(C(N)=O)[nH]c3ccc(Cl)cc23)c1`, the Selectivity index in assay [1] is reported as above 200000. Moreover, the EC50 (in general, the concentration that produces a half-maximal response) in the assay on MT-4 (Homo sapiens) [5] was found to be 7000 nM; in assay [3], 1 nM; with MT4 [7] it was 6 nM. In addition, the EC90 (in general, the concentration at which the effect reaches the 90% level) in the assay on C8166 [6] was 260 nM; in the assay on C8166 [8] it was 5 nM. The CC50 (commonly the concentration giving 50% cytotoxicity) with MT4 [4] is above 200000 nM.

With `NNC(=O)c1[nH]c2ccc(Cl)cc2c1Sc1ccccc1`, the Selectivity index in assay [1] is 88. In addition, the 50% effective concentration (EC50) in [3] worked out at 500 nM. Further, the 50% cytotoxic concentration (CC50) in the assay with MT4 [4] came out at 44000 nM.

Take `Cc1ccccc1S(=O)(=O)c1c(C(N)=O)[nH]c2ccc(Cl)cc12`: the Selectivity index in assay [1] is on record as above 200000. For the same compound, the EC50 is 10000 nM in the assay on MT-4 (Homo sapiens) [5] and 1 nM in [3]. The EC90 in the assay with C8166 [6] came out at 2600 nM; in the assay on C8166 [8], 5 nM. The compound also came in with a CC50 with MT4 [4] above 200000 nM.

In the case of `NNC(=O)c1[nH]c2ccc(Cl)cc2c1S(=O)(=O)c1ccc(F)cc1`, the Selectivity index in [1] was found to be 147. Further, the midpoint of the response in assay [3], the EC50, lay at 300 nM. It took 44000 nM to reach half-maximal cytotoxicity with MT4 [4] (CC50).

`Cc1ccc(S(=O)(=O)c2c(C(N)=O)[nH]c3ccc(Cl)cc23)cc1`: in [1], the Selectivity index was above 66667. In addition, the values for the EC50 (in the assay on MT-4 (Homo sapiens) [2]; in assay [3]; with MT4 [7]) were above 100000 nM, 3 nM and 20 nM, respectively. Further, in the assay on MT4 [4], the 50% cytotoxic concentration (CC50) is above 200000 nM. Further, the values for the concentration for half-maximal inhibition (IC50) in [9] and in assay [10] were 72 nM and above 5000 nM, respectively. Also, the 90% effect level in the assay on C8166 [8] (EC90) was put at 10 nM.

As for `CCOC(=O)c1cc2cc(Cl)ccc2n1S(=O)(=O)c1cc(Cl)ccc1N`, in assay [1], the Selectivity index is 4.7. In [3], this compound yielded an EC50 of 8300 nM. This compound also registered a CC50 in the assay on MT4 [4] of 39000 nM.

For the compound `Cc1cc(C)cc(S(=O)(=O)c2c(C(N)=O)[nH]c3ccc(Cl)cc23)c1`, the Selectivity index in [1] is on record as 3750. In addition, the 50% effective concentration (EC50) with MT-4 (Homo sapiens) [2] amounted to 650 nM; in [3] it was 4 nM. Also, the CC50 in the assay with MT4 [4] was 15000 nM. In addition, the 50% inhibitory concentration (IC50) (as a rule, the point on the concentration scale where inhibition reaches its midpoint) in assay [9] is 31 nM; in assay [10] it was above 5000 nM. In addition, the EC90 in the assay with C8166 [8] came to 2 nM.

As to `NC(=O)c1[nH]c2ccc(Cl)cc2c1S(=O)(=O)c1ccccc1` [L-737126], in assay [1], the Selectivity index is listed as 45000. Further, the figures for the 90% effect concentration (EC90) in the assay on C8166 [11] and in the assay with C8166 [8] were 900 nM and 7 nM, respectively. In assay [3], a half-maximal effect (EC50) was put at 1 nM. In the assay with MT4 [4], this compound registered a CC50 of 45000 nM. For the same compound, the IC50 in assay [9] is 25 nM; in [10] it was above 5000 nM.

The values above are taken from ChEMBL document CHEMBL1145983, “Novel indolyl aryl sulfones active against HIV-1 carrying NNRTI resistance mutations: synthesis and SAR studies” (J Med Chem, 2003).
